Measured values as given in ChEMBL document CHEMBL5058577, “EUbOPEN Chemogenomics Library 2 (Multiplex)” (2022).

Test system: U2OS
Experiment: Multiplex assay against U2OS
Format: toxicity, cell-based
Conditions: human
Summary of the method: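 Tubulin, mitochondrial-mass and membrane-permeability phenotypes are per cents of healthy-nucleus cells. Cells were gated by CellPathfinder machine learning into Hoechst high-intensity objects or normal cells, normal cells into healthy, pyknosed or fragmented nuclei, and pyknosed cells into mitotic or apoptotic. Before that, live cells stained at seeding with Hoechst33342, BioTracker Green Microtubule Cytoskeleton Dye, MitoTracker Red and Annexin V Alexa Fluor 680 were imaged on a CQ1 microscope at 37°C and 5% CO2 after compound addition.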

[1] = 12 h, 1 µM, compound concentration 1 uM, replicate 1
[2] = 12 h, 1 µM, compound concentration 1 uM, replicate 2
[3] = 12 h, 10 µM, compound concentration 10 uM, replicate 1
[4] = 12 h, 10 µM, compound concentration 10 uM, replicate 2
[5] = 24 h, 1 µM, compound concentration 1 uM, replicate 1
[6] = 24 h, 1 µM, compound concentration 1 uM, replicate 2
[7] = 24 h, 10 µM, compound concentration 10 uM, replicate 1
[8] = 24 h, 10 µM, compound concentration 10 uM, replicate 2
[9] = 48 h, 1 µM, compound concentration 1 uM, replicate 1
[10] = 48 h, 1 µM, compound concentration 1 uM, replicate 2
[11] = 48 h, 10 µM, compound concentration 10 uM, replicate 1
[12] = 48 h, 10 µM, compound concentration 10 uM, replicate 2

S=C(NCCCc1c[nH]cn1)NCCCN(Cc1ccc(Cl)c(Cl)c1)c1ccc(Br)cn1
Population Apoptotic (%) [1]: 75%
Population Fragmented Nuclei (%) [1]: 27%
Population Healthy Nuclei (%) [1]: 63%
Population Hoechst High Intensity Objects (%) [1]: 2%
Population Membrane Permeable-Phenotype (%) [1]: 13%
Population Mitochondria Different-Phenotype (%) [1]: 2%
Population Mitotic Cells (%) [1]: 25%
Population Normal (%) [1]: 97%
Population Pyknosed Nuclei (%) [1]: 9%
Population Tubulin-Different-Phenotype (%) [1]: 6%
Total Cell Count [1]: 228
Population Apoptotic (%) [2]: 80%
Population Fragmented Nuclei (%) [2]: 20%
Population Healthy Nuclei (%) [2]: 68%
Population Hoechst High Intensity Objects (%) [2]: 3%
Population Membrane Permeable-Phenotype (%) [2]: 6%
Population Mitochondria Different-Phenotype (%) [2]: 9%
Population Mitotic Cells (%) [2]: 20%
Population Normal (%) [2]: 96%
Population Pyknosed Nuclei (%) [2]: 11%
Population Tubulin-Different-Phenotype (%) [2]: 1%
Total Cell Count [2]: 93
Population Apoptotic (%) [3]: 66%
Population Fragmented Nuclei (%) [3]: 27%
Population Healthy Nuclei (%) [3]: 46%
Population Hoechst High Intensity Objects (%) [3]: 6%
Population Membrane Permeable-Phenotype (%) [3]: 86%
Population Mitochondria Different-Phenotype (%) [3]: 26%
Population Mitotic Cells (%) [3]: 33%
Population Normal (%) [3]: 93%
Population Pyknosed Nuclei (%) [3]: 26%
Population Tubulin-Different-Phenotype (%) [3]: 83%
Total Cell Count [3]: 220
Population Apoptotic (%) [4]: 58%
Population Fragmented Nuclei (%) [4]: 24%
Population Hoechst High Intensity Objects (%) [4]: 0%
Population Membrane Permeable-Phenotype (%) [4]: 84%
Population Mitochondria Different-Phenotype (%) [4]: 60%
Population Mitotic Cells (%) [4]: 41%
Population Normal (%) [4]: 100%
Population Pyknosed Nuclei (%) [4]: 29%
Population Tubulin-Different-Phenotype (%) [4]: 89%
Total Cell Count [4]: 82
Population Apoptotic (%) [5]: 81%
Population Fragmented Nuclei (%) [5]: 22%
Population Healthy Nuclei (%) [5]: 69%
Population Hoechst High Intensity Objects (%) [5]: 3%
Population Membrane Permeable-Phenotype (%) [5]: 11%
Population Mitochondria Different-Phenotype (%) [5]: 3%
Population Mitotic Cells (%) [5]: 18%
Population Normal (%) [5]: 96%
Population Pyknosed Nuclei (%) [5]: 8%
Population Tubulin-Different-Phenotype (%) [5]: 9%
Total Cell Count [5]: 285
Population Apoptotic (%) [6]: 100%
Population Fragmented Nuclei (%) [6]: 30%
Population Healthy Nuclei (%) [6]: 65%
Population Hoechst High Intensity Objects (%) [6]: 1%
Population Membrane Permeable-Phenotype (%) [6]: 7%
Population Mitochondria Different-Phenotype (%) [6]: 5%
Population Mitotic Cells (%) [6]: 0%
Population Normal (%) [6]: 98%
Population Pyknosed Nuclei (%) [6]: 4%
Population Tubulin-Different-Phenotype (%) [6]: 3%
Total Cell Count [6]: 125
Population Apoptotic (%) [7]: 62%
Population Fragmented Nuclei (%) [7]: 33%
Population Healthy Nuclei (%) [7]: 38%
Population Hoechst High Intensity Objects (%) [7]: 5%
Population Membrane Permeable-Phenotype (%) [7]: 59%
Population Mitochondria Different-Phenotype (%) [7]: 17%
Population Mitotic Cells (%) [7]: 37%
Population Normal (%) [7]: 94%
Population Pyknosed Nuclei (%) [7]: 28%
Population Tubulin-Different-Phenotype (%) [7]: 54%
Total Cell Count [7]: 227
Population Apoptotic (%) [8]: 60%
Population Fragmented Nuclei (%) [8]: 29%
Population Healthy Nuclei (%) [8]: 40%
Population Hoechst High Intensity Objects (%) [8]: 2%
Population Membrane Permeable-Phenotype (%) [8]: 77%
Population Mitochondria Different-Phenotype (%) [8]: 32%
Population Mitotic Cells (%) [8]: 39%
Population Normal (%) [8]: 97%
Population Pyknosed Nuclei (%) [8]: 29%
Population Tubulin-Different-Phenotype (%) [8]: 64%
Total Cell Count [8]: 79
Population Apoptotic (%) [9]: 83%
Population Fragmented Nuclei (%) [9]: 17%
Population Healthy Nuclei (%) [9]: 74%
Population Hoechst High Intensity Objects (%) [9]: 1%
Population Membrane Permeable-Phenotype (%) [9]: 5%
Population Mitochondria Different-Phenotype (%) [9]: 3%
Population Mitotic Cells (%) [9]: 16%
Population Normal (%) [9]: 98%
Population Pyknosed Nuclei (%) [9]: 7%
Population Tubulin-Different-Phenotype (%) [9]: 2%
Total Cell Count [9]: 409
Population Apoptotic (%) [10]: 87%
Population Fragmented Nuclei (%) [10]: 28%
Population Healthy Nuclei (%) [10]: 60%
Population Hoechst High Intensity Objects (%) [10]: 0%
Population Mitotic Cells (%) [10]: 12%
Population Normal (%) [10]: 99%
Population Pyknosed Nuclei (%) [10]: 11%
Population Tubulin-Different-Phenotype (%) [10]: 3%
Total Cell Count [10]: 211
Population Apoptotic (%) [11]: 70%
Population Fragmented Nuclei (%) [11]: 43%
Population Healthy Nuclei (%) [11]: 8%
Population Hoechst High Intensity Objects (%) [11]: 21%
Population Membrane Permeable-Phenotype (%) [11]: 46%
Population Mitochondria Different-Phenotype (%) [11]: 20%
Population Mitotic Cells (%) [11]: 29%
Population Normal (%) [11]: 78%
Population Pyknosed Nuclei (%) [11]: 47%
Population Tubulin-Different-Phenotype (%) [11]: 26%
Total Cell Count [11]: 230
Population Apoptotic (%) [12]: 73%
Population Fragmented Nuclei (%) [12]: 50%
Population Healthy Nuclei (%) [12]: 15%
Population Hoechst High Intensity Objects (%) [12]: 15%
Population Membrane Permeable-Phenotype (%) [12]: 57%
Population Mitochondria Different-Phenotype (%) [12]: 42%
Population Mitotic Cells (%) [12]: 26%
Population Normal (%) [12]: 84%
Population Pyknosed Nuclei (%) [12]: 33%
Population Tubulin-Different-Phenotype (%) [12]: 57%
Total Cell Count [12]: 105
